Measurements from ChEMBL document CHEMBL4837209, “Synthesis and BK channel-opening activity of 2-amino-1,3-thiazole derivatives” (Bioorg Med Chem Lett, 2021).
Active and inactive are the calls of the source. No cut-off for these calls is given here.

Assays:
[1] = molecular target: Calcium-activated potassium channel subunit alpha-1 (Homo sapiens) (UniProt Q12791); experiment: Opening of BK channel in human AD293 cells assessed as relative fluorescence unit at 5 uM by cell-based fluorescence assay relative to control
Sequence of Calcium-activated potassium channel subunit alpha-1 (Homo sapiens) (Q12791 whole entry): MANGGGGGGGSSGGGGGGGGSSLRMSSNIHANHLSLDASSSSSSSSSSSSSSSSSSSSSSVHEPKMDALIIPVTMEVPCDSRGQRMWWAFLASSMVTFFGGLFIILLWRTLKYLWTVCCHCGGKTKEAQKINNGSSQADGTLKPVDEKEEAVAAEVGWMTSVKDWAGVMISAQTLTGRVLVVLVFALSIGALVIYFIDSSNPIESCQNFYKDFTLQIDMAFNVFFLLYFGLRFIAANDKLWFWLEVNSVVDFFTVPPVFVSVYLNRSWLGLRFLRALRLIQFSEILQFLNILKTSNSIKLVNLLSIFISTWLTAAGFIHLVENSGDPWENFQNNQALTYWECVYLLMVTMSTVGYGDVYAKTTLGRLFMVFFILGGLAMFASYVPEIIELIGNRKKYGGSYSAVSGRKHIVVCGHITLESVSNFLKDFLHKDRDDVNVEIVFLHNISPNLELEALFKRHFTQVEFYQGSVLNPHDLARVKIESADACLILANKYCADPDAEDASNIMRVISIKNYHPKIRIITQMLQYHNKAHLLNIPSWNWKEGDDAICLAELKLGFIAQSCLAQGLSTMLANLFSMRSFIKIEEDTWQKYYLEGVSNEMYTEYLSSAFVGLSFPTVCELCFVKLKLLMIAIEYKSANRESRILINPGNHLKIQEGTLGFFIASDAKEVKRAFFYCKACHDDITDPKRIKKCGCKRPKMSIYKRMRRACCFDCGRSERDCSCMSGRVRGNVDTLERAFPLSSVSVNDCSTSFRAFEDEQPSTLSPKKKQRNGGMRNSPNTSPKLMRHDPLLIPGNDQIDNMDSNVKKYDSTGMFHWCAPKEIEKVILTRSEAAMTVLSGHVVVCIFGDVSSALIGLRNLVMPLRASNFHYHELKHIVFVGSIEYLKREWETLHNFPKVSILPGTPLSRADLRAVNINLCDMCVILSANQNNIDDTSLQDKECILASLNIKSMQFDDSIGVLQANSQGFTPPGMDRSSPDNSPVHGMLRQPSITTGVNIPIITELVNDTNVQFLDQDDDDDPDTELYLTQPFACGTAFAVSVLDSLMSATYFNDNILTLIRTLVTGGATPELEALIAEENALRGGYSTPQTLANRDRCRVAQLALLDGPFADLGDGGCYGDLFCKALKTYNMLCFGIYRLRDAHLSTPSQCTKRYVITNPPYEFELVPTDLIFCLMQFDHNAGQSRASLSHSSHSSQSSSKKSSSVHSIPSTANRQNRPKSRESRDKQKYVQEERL
How it was run: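 FluxOR Tl⁺-flux assay in AD-293 cells expressing hyperactive mutant BK channels (G803D/N806K). Each fluorescence trace was normalized to its own basal level to give RFU. ΔRFU with compound at 5 μM was expressed versus the drug-free control. DMSO served as negative control and CTBIC at a fixed concentration as positive control. Values are means of at least three separate measurements.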

[2] = molecular target: Calcium-activated potassium channel subunit alpha-1 (Homo sapiens) (UniProt Q12791); experiment: Opening of BK channel in human AD293 cells assessed as relative fluorescence unit by cell-based fluorescence assay; details: dose 1-30 µM
[3] = molecular target: Calcium-activated potassium channel subunit alpha-1 (Homo sapiens) (UniProt Q12791); experiment: […] of BK calcium channel in human AD293 cells assessed as relative fluorescence unit at 1 to 30 uM in presence of 1 uM paxilline by cell-based fluorescence assay; details: dose 1-30 µM
How it was run: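 FluxOR Tl⁺-flux fluorescence in AD-293 cells expressing G803D/N806K mutant BK channels. Compounds were tested at 1–30 μM, alone and co-applied with 1 μM paxilline to confirm the BK dependence of the signal. Signals were normalized to the basal level of each trace. Student t-test was used.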

[4] = molecular target: Calcium-activated potassium channel subunit alpha-1 (Rattus norvegicus) (UniProt Q62976); experiment: […] of rat BK calcium channel expressed in Xenopus laevis oocytes assessed as V1/2 at 10 uM at -80 to 200 mV by patch clamp assay; type: cell-based; details: Oocyte
Sequence of Calcium-activated potassium channel subunit alpha-1 (Rattus norvegicus) (Q62976 whole entry): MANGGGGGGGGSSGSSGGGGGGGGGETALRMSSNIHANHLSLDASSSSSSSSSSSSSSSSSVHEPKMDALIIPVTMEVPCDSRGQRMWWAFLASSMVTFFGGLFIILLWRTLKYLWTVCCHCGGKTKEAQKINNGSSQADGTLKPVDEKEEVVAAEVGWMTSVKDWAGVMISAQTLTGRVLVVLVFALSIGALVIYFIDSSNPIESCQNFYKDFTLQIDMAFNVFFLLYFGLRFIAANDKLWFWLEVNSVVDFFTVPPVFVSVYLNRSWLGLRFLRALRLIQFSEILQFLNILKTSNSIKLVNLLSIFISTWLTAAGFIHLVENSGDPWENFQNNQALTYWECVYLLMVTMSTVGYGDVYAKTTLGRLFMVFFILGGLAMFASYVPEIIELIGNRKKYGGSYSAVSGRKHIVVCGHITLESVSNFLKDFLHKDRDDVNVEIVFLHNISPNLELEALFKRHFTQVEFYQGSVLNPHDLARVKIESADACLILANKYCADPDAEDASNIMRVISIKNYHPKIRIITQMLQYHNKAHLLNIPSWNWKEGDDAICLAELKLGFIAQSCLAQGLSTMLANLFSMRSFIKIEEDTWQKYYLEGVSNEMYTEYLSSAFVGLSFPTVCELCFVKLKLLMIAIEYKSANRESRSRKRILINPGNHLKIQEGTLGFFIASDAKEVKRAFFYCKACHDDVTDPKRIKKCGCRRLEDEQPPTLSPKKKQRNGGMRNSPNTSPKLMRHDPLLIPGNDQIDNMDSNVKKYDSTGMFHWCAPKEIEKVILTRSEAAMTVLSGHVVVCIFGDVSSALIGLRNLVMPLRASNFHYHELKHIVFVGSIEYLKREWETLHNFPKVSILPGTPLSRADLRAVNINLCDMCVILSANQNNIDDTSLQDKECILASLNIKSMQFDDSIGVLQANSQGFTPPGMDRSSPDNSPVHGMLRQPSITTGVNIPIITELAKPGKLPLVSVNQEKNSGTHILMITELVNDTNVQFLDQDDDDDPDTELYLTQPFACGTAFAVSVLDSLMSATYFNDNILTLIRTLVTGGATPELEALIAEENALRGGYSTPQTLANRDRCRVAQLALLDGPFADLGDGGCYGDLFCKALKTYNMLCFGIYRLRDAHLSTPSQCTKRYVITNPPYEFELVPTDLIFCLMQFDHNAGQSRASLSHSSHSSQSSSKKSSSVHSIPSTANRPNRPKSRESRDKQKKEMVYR
How it was run: (§1)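 Rat BK α-subunit (Slo1) expressed in Xenopus laevis oocytes. Currents were recorded by gigaohm-seal patch clamp in the outside-out configuration. Macroscopic currents were evoked by voltage pulses from -80 to 200 mV, with and without compound. Student t-test was used.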

[5] = molecular target: Calcium-activated potassium channel subunit alpha-1 (Rattus norvegicus) (UniProt Q62976); experiment: […] of rat BK calcium channel expressed in Xenopus laevis oocytes assessed as maximum conductance at 10 uM at -80 to 200 mV by patch clamp assay relative to control; type: cell-based; details: Oocyte; how it was run: as §1
[6] = molecular target: Calcium-activated potassium channel subunit alpha-1 (Rattus norvegicus) (UniProt Q62976); experiment: […] of rat BK calcium channel expressed in Xenopus laevis oocytes assessed as increase in inward current tail at 10 uM at -80 to 200 mV by patch clamp assay; type: cell-based; details: Oocyte; how it was run: as §1
[7] = molecular target: Calcium-activated potassium channel subunit alpha-1 (Rattus norvegicus) (UniProt Q62976); experiment: […] of rat BK calcium channel expressed in Xenopus laevis oocytes assessed as G-V shift toward more negative voltage at 10 uM at -80 to 200 mV by patch clamp assay; type: cell-based; details: Oocyte; how it was run: as §1
[8] = molecular target: Calcium-activated potassium channel subunit alpha-1 (Rattus norvegicus) (UniProt Q62976); experiment: […] of rat BK calcium channel expressed in Xenopus laevis oocytes assessed as increase in outward current tail at 10 uM at -80 to 200 mV by patch clamp assay; type: cell-based; details: Oocyte; how it was run: as §1

RFU [1]	other results	SMILES
1.27		Cc1cccc(Cc2cnc(N)s2)c1
1.07		Nc1ncc(Cc2ccccc2C(F)(F)F)s1
1.08		Nc1ncc(Cc2cccnc2)s1
1.22		Nc1ncc(Cc2cccc(C(F)(F)F)c2)s1
2.67	inhibition [2]: Dose-Dependent Effect; inhibition [3]: Active; V1/2 [4]: 23.4 mV; fold change (FC) [5]: 1.4; Activity [6]: Active; Activity [7]: Active; Activity [8]: Active	Nc1ncc(Cc2ccccc2Br)s1
1.08		Nc1ncc(C(=O)c2ccc(C(F)(F)F)cc2)s1
1.51		Nc1ncc(Cc2cccc(Cl)c2)s1
1.02		COc1ccc(Cc2cnc(N)s2)cc1
3.3		O=C(O)c1ccc(Cl)c2c1[nH]c1c3ccc(C(F)(F)F)cc3oc12
1		N#Cc1cccc(Cc2cnc(N)s2)c1
1.59		Nc1ncc(Cc2ccc(Cl)cc2)s1
0.94		Nc1ncc(Cc2ccc([N+](=O)[O-])cc2)s1
1.37		Cc1ccccc1Cc1cnc(N)s1
1.21		N#Cc1ccc(Cc2cnc(N)s2)cc1
2.1	inhibition [2]: Dose-Dependent Effect; inhibition [3]: Active; V1/2 [4]: 24.5 mV; fold change (FC) [5]: 1.3; Activity [6]: Active; Activity [7]: Active; Activity [8]: Active	Nc1ncc(Cc2ccc(C(F)(F)F)cc2)s1
0.94		Nc1ncc(C(=O)c2ccc(Br)cc2)s1
1.13		Nc1ncc(Cc2ccccc2Cl)s1
1.11		Nc1ncc(Cc2ccncc2)s1
0.94		COc1ccccc1Cc1cnc(N)s1
1.37		Nc1ncc(Cc2cccc(Br)c2)s1
1.02		COc1cccc(Cc2cnc(N)s2)c1
1.85		Nc1ncc(Cc2ccc(Br)cc2)s1
1.14		CC(=O)Nc1ncc(Cc2ccc(Br)cc2)s1
1.11		Cc1ccc(Cc2cnc(N)s2)cc1
1.06		N#Cc1ccccc1Cc1cnc(N)s1
0.94		O=C(CCl)Nc1ncc(Cc2ccc(Br)cc2)s1
0.97		COc1cc(Cc2cnc(N)s2)cc(C(F)(F)F)c1
